Measured values reported in the EternaBench riboswitch data.

Tested on: MS2 coat protein
Test: apparent Kd, MS2 coat protein; higher = weaker binding; RNA-MaP array; FMN 200 µM where present
Outline: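 The titrant was SNAP-549-labelled MS2 coat protein, run from 0.7 or 1.5 nM in doubling steps to 3 µM. It was applied to designs transcribed by stalled E. coli RNA polymerase on Illumina sequencing-chip clusters, without ligand first and then with constant ligand, in 100 mM Tris-HCl pH 7.5, 80 mM KCl, 4 mM MgCl2, BSA, DTT, yeast tRNA and Tween-20. The apparent Kd is the median of filtered per-cluster binding-curve fits, with green signal normalised to red-channel RNA signal and control-cluster median Fmax.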

[1] = designed as: OFF switch for flavin mononucleotide, no ligand
[2] = ligand present: flavin mononucleotide, designed as: OFF switch for flavin mononucleotide
[3] = designed as: ON switch for flavin mononucleotide, no ligand
[4] = ligand present: flavin mononucleotide, designed as: ON switch for flavin mononucleotide

Sequence | apparent Kd [1] | apparent Kd [2] | apparent Kd [3] | apparent Kd [4]
GGUUGGCGAGGAUAUACAUGAGGAUCACCCAUGUGGUCCUGUGGCUGGUCAAAACUUUGUAGAAGGCGCGGGUC | 83.1 nM | 101 nM | – | –
GUAAAGUGAGGAUAUGCUGGAGGUGUAUUCUACGUGUCGAAACAUGAGGAUCACCCAUGUAGAAGGCACGGGCG | 10.2 nM | 13.1 nM | – | –
GUAAAGUGAGGAUAUGGUAAAUUAAUUAUUAAUUAAUUAAUCCAGAAGGCACAUGAGGAUCACCCAUGUAUAUG | 38.2 nM | 61.3 nM | – | –
GUAAAGUGAGGAUAUGGUGAGUAGUGCCUGAGCGCUGCUCACCAGAAGGCACAUGAGGAUCACCCAUGUAUAGC | 14.7 nM | 27.1 nM | – | –
GUAAAUCAUGUAGGAUAUGCAUGGCGAAGCUACGCAGAAGGACAUGAGGAUCACCCAUGUUAAAGCUACCGAGUUCGGUGGCAA | 133 nM | 162 nM | – | –
GUAAAUGGUAUGGCUUCGACCACACAGGAUAUGAAAAUGUACAUGAGGAUCACCCAUGUUCUGAAUCAGAAGGGUGAUGGACGG | – | – | 20.7 nM | 6.74 nM
GUAACAUGAGGAUCACCCAUGUAUAGAACACUCAAUAGAUCUGAGGAUAUACUAGAAUUUACGUAGUAGAAGGCAGUGGGUACA | – | – | 64.1 nM | 33.6 nM
GUAAUAAAGAUCCAAUUAUACUACAUGAGGAUCACCCAUGUGCAGGAUAUCGAGAGUUUAUAAUUCGAGAAGGGCAAAUUCAUU | 73 nM | 159 nM | – | –
GUACCUUAUGAGAAGGCGAUCAUGAAACAUGAUCGAGGAUAUCAUGUAAACAUGAGGAUCACCCAUGUAUGGGUAUUAUGGUAG | – | – | 40.8 nM | 11.3 nM
GUACGUGGACAGAAGGCGACAUGAGGAUCACCCAUGUUGGCUCGGGUAUGACCAAUCCGCAUGAUCGAGGAUAUGUCUGCGGGC | 199 nM | 14.8 nM | – | –
GUAGAACAUGAGGAUCACCCAUGUGAGGGCGCAUGAGGAUAUGUCCGUACCUAGCAUACGAUAGAAGGCAUGGUGC | – | – | 38.7 nM | 27.4 nM
GUAGAGUAGUGAGGAUAUACGAGAUCGAUAGAUCGGCGAUCCAAUAAUACAUGAGGAUCACCCAUGUAGAAGGCACUUCUCUAC | 7.79 nM | 116 nM | – | –
GUAGCACAUGAAAAUAUAACAUGAGGAUCACCCAUGUGUUAUGAGGAUAUGGAUGUGAAGUUAAUCCAGAAGGCAUUAUGCUAC | – | – | 21.5 nM | 11.7 nM
GUAGCAUACCGAGGAUAUCUAUCCCGGAAACGGACAUGAGGAUCACCCAUGUGGCGAAAGCCUUGGGAGAAGGCGGAAUGCUAC | – | – | 46.7 nM | 17.2 nM
GUAGCAUACCGAGGAUAUCUCAAUAAUAAACAAACAUGAGGAUCACCCAUGUGGCGAAAGCCAAGGGAGAAGGCGGAAUGCUAC | – | – | 43.1 nM | 17.6 nM
GUAGCAUACCGAGGAUAUUCACAUAAUAAAUAAACAUGAGGAUCACCCAUGUGGCGAAAGCCUAGGGAGAAGGCGGAAUGCUAC | – | – | 76 nM | 18.7 nM
GUAGCAUACCGAGGAUAUUCAUACAGGAAACAGACAUGAGGAUCACCCAUGUGGCGAAAGCCUUGGGAGAAGGCGGAAUGCUAC | – | – | 146 nM | 22.7 nM
GUAGCAUACCGAGGAUAUUCAUACCGGAAACGGACAUGAGGAUCACCCAUGUGGCGAAAGCCUUAGGAGAAGGCGGAAUGCUAC | – | – | 16.4 nM | 12.3 nM
GUAGCAUACCGAGGAUAUUCUAACCGGAAACGGACAUGAGGAUCACCCAUGUGGCGAAAGCCUAGGGAGAAGGCGGAAUGCUAC | – | – | 10.5 nM | 11.6 nM
GUAGCAUACGGAGGAUAUUCAUACCGGAAACGGACAUGAGGAUCACCCAUGUGGCGAAAGCCUUGGAAGAAGGCCGUAUGCUAC | – | – | 3.96 nM | 3.55 nM
GUAGCAUACUGAGGAUAUUCAUACCGGAAACGGACAUGAGGAUCACCCAUGUUAUAUAAAUAUUUGGAGAAGGCAGAAUGCUAC | – | – | 19.4 nM | 13.2 nM
GUAGCAUCAAUUAUACAUGAGGAUCACCCAUGUUACAUGGGUAAGGAUAUUGAGGUUAUUAUUGGCAAGAAGGUACUAUGCUAC | – | – | 409 nM | 168 nM
GUAGCAUUGAGAGGAUAUCCAUACCGGAAACGGACAUGAGGAUCACCCAUGUGGCGAAAGCCUUGGGAGAAGGCUCUAUGCUAC | – | – | 4.35 nM | 3.52 nM
GUAGCUAACGGAGGAUAUUCAUACCGGAAACGGACAUGAGGAUCACCCAUGUGGCGAAAGCCAUGGGAGAAGGCCGUUAGCUAC | – | – | 918 nM | 147 nM
GUAGCUACAUGAGGAUCACCCAUGUAGGAUAUCGCUAUUGUAAUCAUGAAACAUGAUUACAAUAGCGAGAAGGACGUUAGCUAC | 6.31 nM | 7.31 nM | – | –
GUAGCUAUCGGAGGAUAUGGGUUGCGGAAACGCACAUGAGGAUCACCCAUGUAAAUAAAUAAUUCCUAGAAGGCCGAUAGCUAC | – | – | 21 nM | 15 nM
GUAGCUAUCGGAGGAUAUUCAUACCGGAAACGGACAUGAGGAUCACCCAUGUGGCGAAAGCCCUGGGAGAAGGCCGAUAGCUAC | – | – | 382 nM | 259 nM

Sequence | apparent Kd [1] | apparent Kd [2] | apparent Kd [3] | apparent Kd [4]
GUAGCUAUCGGAGGAUAUUCAUACCGGAAACGGACAUGAGGAUCACCCAUGUGGCGAAAGCCUUGGGAGAAGGUCGAUAGCUAC | – | – | 308 nM | 10.5 nM
GUAGCUAUCGGAGGAUAUUCAUACCGGAAACGGACAUGAGGAUCACCCAUGUGGCGAAAGCCUUUGGAGAAGGCCGAUAGCUAC | – | – | 3.56 nM | 3.33 nM
GUAGUGCUCAUAGGAUAUCGGGAACAACGUAGACAGGUUGUACAUGAGGAUCACCCAUGUAAAGUCGAGAAGGGUGAUCACGCC | – | – | 519 nM | 194 nM
GUAGUUUAUGUAGGAUAUGCGAGGCGAGCCUAAGCAGAAGGACAUGAGGAUCACCCAUGUAUUGCGGUCUGCGUUCAGAUCGCU | 33.2 nM | 133 nM | – | –
GUAUAUAUGAGGUAGGAUAUCCAAAAUAAAACAUGAGGAUCACCCAUGUAAAUAAAUAAUAAAUGGGAGAAGGACCACAUAUAUAC | – | – | 30.8 nM | 13.8 nM
GUAUAUAUGUGGUACAUGAGGAUCACCCAUGUGUCUUUACAUGAGGAUAUGGAUUCUAAUUGGAUCCAGAAGGCAUGUAUAUAC | – | – | 33 nM | 23.7 nM
GUAUAUCACUAAGGAUAUCUGUAUUUUGUUGAAACAUGAGGAUCACCCAUGUUCAUGAAAUUAUAGGAGAAGGUAGAGAUAUAC | – | – | 4.96 nM | 4.57 nM
GUAUCGUAUGUGAGGAUAUAUUUGUCCUUGGAUCUGUAGAAGGCACAUGAGGAUCACCCAUGUCCAAGUGGUCC | 27.6 nM | 27.7 nM | – | –
GUAUCUUAUGUGAGGAUAUAUUAUGUCUUGGUGUAGUAGAAGGCACAUGAGGAUCACCCAUGUCCUAUUGGUCU | 40.9 nM | 116 nM | – | –
GUAUGGAGUACAGGAUAUGUUAGUUUUAAGUGUAUUGGUUAUUACUUAAUUACAGAAGGGUAUUACAUGAGGAUCACCCAUGUA | – | – | 13.6 nM | 10.6 nM
GUAUUUGGUUAGGAUAUUGACUCGAGAUCGAGAUAAGAAGGAGCCACAUGAGGAUCACCCAUGUCUAUCCAAGA | 27 nM | 29.6 nM | – | –
GUAUUUUAAGUAAGGAUAUACCUCUGGAAACAGAGGUAGAAGGUACAUGAGGAUCACCCAUGUUUCUCUUUUGG | 17 nM | 23.6 nM | – | –
GUCAGCGCGUGAGGAUAUACAACACUGCUUCGGCAGUGUAUUAAGAUCACAUGAGGAUCACCCAUGUAGAAGGCACGAGCUGAU | 14 nM | 263 nM | – | –
GUCAGCUCGCGAGGAUAUACAACACUGCUUCGGCAGUGUAUUAAGAUCACAUGAGGAUCACCCAUGUAGAAGGCACGAGCUGAU | 10.4 nM | 145 nM | – | –
GUCAGCUCGGGAGGAUAUACAACACUGCUUCGGCAGUGUAUUAAGAUCACAUGAGGAUCACCCAUGUAGAAGGCACGAGCUGAU | 7.79 nM | 51 nM | – | –
GUCAGCUCGUGAGGAUAUAAAACACUGCUUCGGCAGUGUAUUAAGAUCACAUGAGGAUCACCCAUGUAGAAGGCACGAGCUGAU | 5.05 nM | 6.38 nM | – | –
GUCAGCUCGUGAGGAUAUACAACACUGCUUCGGCAGUGUAUUAAGAACACAUGAGGAUCACCCAUGUAGAAGGCACGAGCUGAU | 4.92 nM | 6.08 nM | – | –
GUCAGCUCGUGAGGAUAUACAACACUGCUUCGGCAGUGUAUUAAGAUCACAUGAGGAUCACCCAUGUAGAAGGCACGAACUGAU | 12.9 nM | 212 nM | – | –
GUCAGCUCGUGAGGAUAUACAACACUGCUUCGGCAGUGUAUUAAGAUCACAUGAGGAUCACCCAUGUAGAAGGCACGAGCUGAU | 42.1 nM | 832 nM | – | –
GUCAGCUCGUGAGGAUAUACAACACUGCUUCGGCAGUGUAUUAAGAUCACAUGAGGAUCACCCAUGUAGAAGGCAUGAGCUGAU | 14.9 nM | 297 nM | – | –
GUCAGCUCGUGAGGAUAUACAACACUGCUUCGGCAGUGUAUUAAGGUCACAUGAGGAUCACCCAUGUAGAAGGCACGAGCUGAU | 8.12 nM | 105 nM | – | –
GUCAGCUCGUGAGGAUAUACAACACUGCUUCGGCAGUGUAUUACGAUCACAUGAGGAUCACCCAUGUAGAAGGCACGAGCUGAU | 15.2 nM | 307 nM | – | –
GUCAGCUCGUGAGGAUAUACAACACUGCUUCGGCAGUGUAUUGAGAUCACAUGAGGAUCACCCAUGUAGAAGGCACGAGCUGAU | 12.9 nM | 225 nM | – | –
GUCAGCUCGUGAGGAUAUACAACACUGCUUCGGCAGUGUGUUAAGAUCACAUGAGGAUCACCCAUGUAGAAGGCACGAGCUGAU | 7.69 nM | 88.9 nM | – | –
GUCAGCUCGUGAGGAUAUACAACACUGCUUCGGCAGUUUAUUAAGAUCACAUGAGGAUCACCCAUGUAGAAGGCACGAGCUGAU | 14.4 nM | 264 nM | – | –
GUCAGCUCGUGAGGAUAUACAACACUGCUUCGGCUGUGUAUUAAGAUCACAUGAGGAUCACCCAUGUAGAAGGCACGAGCUGAU | 13.5 nM | 202 nM | – | –
GUCAGCUCGUGAGGAUAUACAACACUGCUUCGGGAGUGUAUUAAGAUCACAUGAGGAUCACCCAUGUAGAAGGCACGAGCUGAU | 15 nM | 254 nM | – | –
